# Compound activity from PubChem.
# Mdm2 MdmX PPI: inhibitors of human Mdm2-MdmX association, primary screen, cell-based, luminescence, split luciferase, SaOS-2, uHTS | Protein Mdm4 (Homo sapiens) + E3 ubiquitin-protein ligase Mdm2 (Homo sapiens), … | inhibition, % at 8 µM | 330,000 compounds, 3% hits | SaOS-2 split-luciferase Mdm2/MdmX complementation | AID 485346, 2010;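 active means inhibition of at least 50% at 8 µM in the primary screen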
# Target sequence (O15151 whole entry, looked up): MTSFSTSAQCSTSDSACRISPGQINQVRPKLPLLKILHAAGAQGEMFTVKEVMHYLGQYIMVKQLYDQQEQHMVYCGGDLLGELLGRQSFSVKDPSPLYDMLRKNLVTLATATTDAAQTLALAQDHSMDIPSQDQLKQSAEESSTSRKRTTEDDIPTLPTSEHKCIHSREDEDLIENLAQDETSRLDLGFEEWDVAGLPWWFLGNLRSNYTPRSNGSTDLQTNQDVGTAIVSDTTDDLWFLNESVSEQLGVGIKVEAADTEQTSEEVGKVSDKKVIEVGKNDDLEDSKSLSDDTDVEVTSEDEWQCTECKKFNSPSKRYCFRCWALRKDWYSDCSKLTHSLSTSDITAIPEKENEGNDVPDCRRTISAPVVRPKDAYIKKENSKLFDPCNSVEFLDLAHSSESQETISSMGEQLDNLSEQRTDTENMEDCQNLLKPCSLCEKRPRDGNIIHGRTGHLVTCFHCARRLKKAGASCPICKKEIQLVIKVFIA
# Target sequence (Q00987 whole entry, looked up): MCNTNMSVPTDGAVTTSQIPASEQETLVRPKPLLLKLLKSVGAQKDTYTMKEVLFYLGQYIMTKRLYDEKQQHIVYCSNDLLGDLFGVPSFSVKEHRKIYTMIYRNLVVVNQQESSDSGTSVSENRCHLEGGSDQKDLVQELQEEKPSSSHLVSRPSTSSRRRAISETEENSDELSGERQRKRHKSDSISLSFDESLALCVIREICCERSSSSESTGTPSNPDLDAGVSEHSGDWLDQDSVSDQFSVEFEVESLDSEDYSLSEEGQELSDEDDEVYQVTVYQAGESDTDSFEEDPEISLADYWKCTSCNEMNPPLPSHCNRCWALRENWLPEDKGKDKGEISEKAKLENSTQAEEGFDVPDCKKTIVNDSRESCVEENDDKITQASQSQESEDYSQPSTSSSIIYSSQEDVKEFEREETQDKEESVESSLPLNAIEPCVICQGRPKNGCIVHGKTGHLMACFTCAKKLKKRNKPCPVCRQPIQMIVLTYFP
# NLRP3 yeast inh: NALP3 inflammasome inhibitors in reconstituted yeast, primary screen, luminescence, uHTS; Yeast reconstituted NLRP3/ASC/caspase-1, beta-gal luminescence, 24 h; inhibition, % at 10 µM; 330,000 compounds, 0.39% hits; AID 2825, 2010;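 active means inhibition of 50% or more; inactive means inhibition below 50%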;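 further: plate controls were induced DMSO wells for no effect and uninduced yeast grown without galactose for full effect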
# Calb FLC: C. albicans growth inhibition with fluconazole, primary screen, CaCi-2 strain, Alamar Blue fluorescence | C. albicans CaCi-2 (fluconazole-resistant clinical isolate) + fluconazole, 48 h | 300,000 compounds, 0.57% hits | growth inhibition, % (no concentration beside the values);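 active means growth inhibition above about 58% in most replicates, limit read from the data, passing the limit was not always enough; inconclusive means exactly half the replicates above a set limit; inactive means most replicates below a set limit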;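 further: all wells also contain fluconazole at 8 µg/ml as a sub-toxic cotreatment; 0% = median of DMSO wells and 100% = median of geldanamycin control wells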
# Beta apoptosis: inhibitors of cytokine-induced beta cell apoptosis, primary screen, luminescence | INS-1E cytokine-induced death, ATP luminescence, 48 h; percent of positive-control rescue, neutral wells zero | protection from apoptosis, % (no concentration beside the values) | 300,000 compounds, 0.8% hits;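 active means Every replicate reaches about 75%, or at least half do and their mean reaches it too, limit read from the data; inconclusive means At least half of replicates reach the limit but their mean does not; inactive means Under half of replicates reach the limit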;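 further: 0% = cytokine-treated negative control wells and 100% = positive control rescue; higher means more ATP so stronger rescue from cytokine killing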
# T cruzi repl: inhibitors of intracellular T. cruzi growth, primary screen, luminescence, NIH3T3 host cells; T. cruzi beta-gal in NIH3T3, 90 h; 300,000 compounds, 1.4% hits; AID 1885, 2009; inhibition, % (no concentration beside the values);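 active means mean inhibition across valid replicates above about 55%, limit read from the data; inconclusive means mean below that limit but half or more replicates reach it; inactive means mean below it, under half of replicates reach it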;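 further: signal also drops with host cell toxicity which is not excluded here; 0% = plate median of DMSO wells and 100% = zero luminescence signal; higher percent means less beta-gal luminescence so fewer parasites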
#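 System: mouse NIH/3T3 fibroblasts infected with β-gal-expressing T. cruzi Tulahuen C4 / Input: NIH/3T3 cells, 5,000 per well / Buffer or medium: Low-serum DMEM with 2% FBS / Probe or stimulus: 5000 reporter trypomastigotes per well / Schedule: ≥90 h infection period, 3 h prior cell attachment / Measured by: GalScreen luminescence, 60 min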
# CSC inhib: cancer stem cell viability inhibitors, primary screen, luminescence. 300,000 compounds, 1.1% hits. inhibition, % at 7.5 µM. cancer stem cell-like cells viability. AID 2717, 2010; in the data active means inhibition above about 75%; inconclusive means no clear call, values can overlap the other calls; tested in HMLE shEcad cells
# Mdm2 MdmX conf: Mdm2-MdmX complex disruptors, retested hits, confirmation, luminescence, single concentration; 10,000 compounds, 55% hits; inhibition, % at 8 µM; Mdm2-MdmX binding, luminescent assay; shares compounds with Mdm2 MdmX PPI; in the data active means inhibition above about 40%
# FLuc counter: full-length luciferase signal inhibition, confirmation, counter-screen for Mdm2/MdmX interaction inhibitor project, cell-based, single concentration, SaOS-2. shares compounds with Mdm2 MdmX PPI. SaOS-2 full-length luciferase counterscreen, luminescence. inhibition, % at 8 µM. 6,200 compounds, 77% hits. AID 504607, 2011;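 active means mean inhibition at 8 µM reaching about 37%, which flags the compound as non-specific, limit read from the data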;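 further: p53-null SaOS-2 cells with luciferase driven by a doxycycline-inducible promoter; compound on cells about two nights before reading with doxycycline added after day one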
# * marks the source's active call; other numbers are inactive results; ? = inconclusive; nt = not tested or not shown. In the library only some 5.3% were active in any assay of this set; here they are far more common.
SMILES,Mdm2 MdmX PPI,NLRP3 yeast inh,Calb FLC,Beta apoptosis,T cruzi repl,CSC inhib,Mdm2 MdmX conf,others
O=C(NCC1COc2ccccc2O1)c1ccc(NC(=O)C(c2ccccc2)c2ccccc2)cc1 (centres undefined),62.9*,5.7,-11.4,21.1,84.7*,12.3,45.3*,FLuc counter=55.4*
C=CCNc1oc(-c2ccc(Cl)cc2)nc1C#N,50.1*,-22.1,nt,nt,nt,nt,5.5,
Cc1c(C(=O)N2CCN(c3ccccn3)CC2)oc2ccccc12,1.9,16.3,9.3,3.6,-9.7,-8.3,nt,
Cc1cc2c(=O)n(Cc3ccco3)c(SCC(=O)N3CCCc4ccccc43)nc2s1,56.9*,2.1,2.7,5.2,24.4,16.8,20.8,
C[C@]12C(=O)N(c3ccc(C(F)(F)F)cc3)C(=O)N1[C@@H]1c3ccccc3OC[C@@H]1[C@H]2c1ccccc1,50.0*,-3.0,1.4,9.5,4.3,17.3,49.8*,FLuc counter=73.5*
COc1cccc(/C=C/C(=O)c2ccc(NS(=O)(=O)c3ccc(C)cc3)cc2)c1,71.3*,11.4,?,4.4,10.1,81.4*,14.9,
CCOC(=O)c1nc(NNC(=O)c2ccc([N+](=O)[O-])cc2)sc1C,57.5*,13.7,116.5*,103.3*,41.2,65.0,45.6*,FLuc counter=27.4
Cc1cc(=O)[nH]c2c(C)cc(S(=O)(=O)N3CCCCC3)cc12,69.5*,4.9,5.4,-3.2,-1.5,-8.5,54.1*,FLuc counter=89.2*
O=C(CCCN1C(=O)/C(=C\c2ccccc2)SC1=S)Nc1ccc(O)cc1,98.7*,11.0,30.8,-31.8,46.1,34.5,99.5*,FLuc counter=33.2
CCSc1nnc(Nc2ccc(C)cc2)s1,-60.6,9.0,-21.7,-8.8,6.8,-5.2,nt,
COc1ccc(CNC(=O)Cn2ccc(N)nc2=O)cc1,2.3,24.8,nt,1.1,nt,1.4,nt,
Cc1onc(-c2ccccc2)c1C(=O)OCCOc1cccc(Cl)c1,51.8*,22.1,-2.2,nt,14.5,73.8,62.4*,FLuc counter=63.9*
O=C(NC1CCCc2c1cnn2-c1ccccc1F)c1ccccn1 (centres undefined),86.2*,9.6,2.2,-0.2,-12.1,48.7,71.7*,FLuc counter=28.6
CCOP(=O)(OCC)/C(=N/OC(=O)c1ccc(Cl)cc1Cl)C(N)=O,13.0,18.0,-1.3,-1.2,-12.8,-16.8,nt,
Cc1cc(/C=C2\SC(=Nc3ccccc3)NC2=O)c(C)n1-c1ccc(S(N)(=O)=O)cc1,61.5*,16.0,1.9,17.8,8.3,55.5,49.5*,FLuc counter=57.1*
NC(=O)N/N=C/c1cn(-c2ccccc2)nc1-c1cccs1,-40.8,20.2,31.4,19.5,-0.5,28.4,nt,
CCN(CC)CCCN(C(=O)c1ccco1)c1nc(-c2ccc(C)cc2)cs1,18.3,15.0,-33.1,7.1,32.8,2.2,nt,
COC(=O)N/N=C/c1ccc(-c2cccc(Cl)c2)o1,-6.5,39.2,?,0.8,28.9,-3.2,nt,
COc1ccc(/C=C/c2c(-c3ccc(OC)cc3)oc3cccnc23)cc1,14.6,5.3,22.9,-3.0,-1.1,57.6,nt,
CC(NCC(O)COc1ccc2ccccc2c1)c1ccccc1 (centres undefined),33.7,28.8,12.0,4.4,42.4,22.1,nt,
O=C(NCc1ccco1)c1ccc2c(c1)C(=O)N(Cc1ccccc1)C2=O,5.4,4.5,-10.5,-0.5,-11.8,nt,nt,
Cc1occc1C(=O)NC(C)C12CC3CC(CC(C3)C1)C2 (centres undefined),29.3,29.6,-9.7,-3.8,4.0,-17.4,nt,
CCN1CCN(CCNC(=O)c2ccc(/C=C3/Sc4ccccc4N(Cc4cccc(Cl)c4)C3=O)cc2)CC1,96.5*,20.1,31.8,9.0,60.5*,?,81.2*,FLuc counter=57.8*
O=C(Nc1cccc(S(=O)(=O)N2CCCC2)c1)c1ccco1,23.8,-12.5,nt,-4.8,nt,-17.6,nt,
Clc1nc(-c2ccccn2)nc2scc(-c3ccccc3)c12,57.3*,30.9,3.4,51.1,14.2,0.3,36.6,
SMILES,Mdm2 MdmX PPI,NLRP3 yeast inh,Calb FLC,Beta apoptosis,T cruzi repl,CSC inhib,Mdm2 MdmX conf,others
COc1ccc(C(=O)Nn2c(SCC(=O)c3ccccc3)nc3ccccc3c2=O)cc1,54.4*,1.4,-30.6,10.1,8.8,5.0,51.6*,FLuc counter=126.6*
CCCCCC(=O)NC(Cc1ccc(OC)c([N+](=O)[O-])c1)C(=O)O (centres undefined),4.5,18.7,3.9,3.7,6.6,1.1,nt,
O=C(Nc1ccccc1F)N1CCCC1c1cccnc1 (centres undefined),-32.6,-6.7,-5.8,nt,18.5,-7.4,nt,
COC(=O)Cc1[nH]n(-c2nc3ccccc3s2)c(=O)c1C(C)=Nc1ccc(Cl)cc1,-22.0,-9.8,15.8,6.8,-10.5,68.8,nt,
COc1ccccc1Nc1nc(-c2ccccc2)nc2ccccc12,6.3,2.9,3.1,-1.5,50.3,38.4,nt,
CC1CCCN(C(=O)c2ccc(S(=O)(=O)N3CCC(c4nc5ccccc5s4)CC3)cc2)C1 (centres undefined),16.0,14.4,-18.1,39.4,35.3,24.5,nt,
COc1cccc(/C=N/Nc2ncnc(Cl)c2N)c1O,100.3*,15.7,-0.4,127.0*,-3.5,156.5*,82.7*,FLuc counter=30.7
CCn1c(=O)c2cc(C(=O)NCCCOC)sc2c2ccccc21,64.1*,10.4,18.2,-0.1,1.4,30.7,48.7*,FLuc counter=103.0*
Cn1c(N)c(Br)c(-c2ccc(F)cc2)c(C#N)c1=O,20.1,-2.9,-0.4,-4.5,-6.4,-29.0,nt,
Cc1ccnc(NC(=O)CCC(=O)N(CC(=O)NCc2ccc(F)cc2)CC2CCCO2)c1 (centres undefined),10.7,-5.2,0.0,-11.4,3.0,-20.5,nt,
CCOc1cc(N2CCOCC2)c(OCC)cc1NC(=O)CN1C(=O)NC(CC(C)C)C1=O (centres undefined),-5.1,7.5,-0.9,-6.9,-3.5,nt,nt,
Cc1cc(C)nc(Nc2ccccc2Br)n1,-15.7,-3.7,17.9,-1.5,2.2,-5.2,nt,
COc1cccc(C(=O)/C=C/Nc2ccc(S(=O)(=O)Nc3cccc(C(C)=O)c3)cc2)c1,1.4,20.9,1.5,15.9,4.5,4.6,nt,
O=[N+]([O-])c1cc(Cl)cc(/C=N/Nc2nc3ccccc3s2)c1O,79.7*,42.4,-5.4,8.2,-2.4,47.3,-0.9,
Cn1cccc1Cc1nnc(SCC(=O)Nc2ccc3c(c2)OCO3)n1CCc1ccccc1,26.0,8.3,5.0,4.6,-5.6,17.5,nt,
COc1cccc(/C=N/Nc2ncnc(N)c2[N+](=O)[O-])c1OC,-56.4,18.7,-0.1,3.5,-3.8,-9.2,nt,
O=c1c(-c2ccc(F)cc2)coc2cc(O)ccc12,-47.1,34.2,-20.9,2.7,-19.5,-5.3,nt,
Oc1ccc(C[C@H]2CNCCN2CCCCC2CCCCC2)cc1,71.7*,26.5,-2.0,8.6,13.0,2.9,10.7,
